Bioassay records: PubChem, Johns Hopkins Ion Channel Center
Sampled rows, rich in hits. Any-hit rate of the full collection: about 3.7%.
KCNQ1 act: human KCNQ1 channel potentiation or activation; P51787; CHO-K1 KCNQ1, thallium flux FluxOR fluorescence; stronger effect = higher value; B-score at 10 µM; 310,000 compounds, 0.35% hits; AID 2648;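 active = fluorescence ratio B-score, a plate-corrected score, at least three library SD, with initial intensity B-score within 5 SD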
Target sequence (P51787 whole entry, looked up): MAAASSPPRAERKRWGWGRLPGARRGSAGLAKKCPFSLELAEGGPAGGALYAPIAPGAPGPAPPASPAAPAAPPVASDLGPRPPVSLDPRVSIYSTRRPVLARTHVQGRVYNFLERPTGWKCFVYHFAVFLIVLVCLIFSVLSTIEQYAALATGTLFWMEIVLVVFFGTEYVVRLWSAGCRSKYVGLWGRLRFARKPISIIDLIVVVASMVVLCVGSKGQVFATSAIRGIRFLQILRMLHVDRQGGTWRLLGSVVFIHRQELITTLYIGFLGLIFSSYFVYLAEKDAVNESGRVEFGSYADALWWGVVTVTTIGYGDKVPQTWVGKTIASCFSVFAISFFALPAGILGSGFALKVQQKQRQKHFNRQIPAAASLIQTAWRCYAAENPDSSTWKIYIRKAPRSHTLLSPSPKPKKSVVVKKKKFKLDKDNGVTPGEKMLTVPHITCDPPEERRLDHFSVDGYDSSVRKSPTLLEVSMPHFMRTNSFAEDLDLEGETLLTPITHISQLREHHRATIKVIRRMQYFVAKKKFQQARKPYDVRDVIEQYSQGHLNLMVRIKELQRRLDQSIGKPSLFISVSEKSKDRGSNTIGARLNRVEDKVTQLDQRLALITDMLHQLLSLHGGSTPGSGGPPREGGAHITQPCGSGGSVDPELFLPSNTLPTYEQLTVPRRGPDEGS
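System: Stable KCNQ1 CHO-K1 line | Incubation: 90 min dye loading and 20 min compound exposure, both at room temperature | Measure: Ratio B score | Medium: Assay buffer for compound exposure, DMSO matched across wells | Compound dosing: Single-concentration screen | Probe or stimulus: K+/Tl+ depolarizing stimulus | Measured by: Kinetic FluxOR fluorescence, 10 s baseline plus 110 s post-stimulus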
KCNK3 inh: human KCNK3 channel inhibition, primary screen | CHO-KCNK3 thallium flux, FluxOR fluorescence; stronger effect = lower value | B-score at 10 µM | 340,000 compounds, 0.84% hits | AID 602410;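 active = B-score under library mean minus 4 SD, starting fluorescence ratio at most library mean plus 5 SD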;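 note: more negative B-score means stronger inhibition of thallium flux through KCNK3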
hERG protect: compounds protecting human hERG from proarrhythmic drug block; Q12809; CHO-hERG, FluxOR thallium flux, dofetilide IC70 present; activation (rescue from dofetilide block), less the hit threshold, % at 10 µM; 310,000 compounds, 0.51% hits;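 active = activation above the mean of controls blocked by dofetilide plus 5 SD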;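 note: thallium influx through hERG after potassium depolarization seen as dye fluorescence rise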
KCNQ1 block: blocks the human KCNQ1 potassium channel; P51787; AID 2642; 310,000 compounds, 1.3% hits; B-score at 10 µM; CHO-K1 KCNQ1, FluxOR thallium flux fluorescence; stronger effect = higher value;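 active = compounds whose thallium flux B-score, printed positive for inhibition, exceeds three library SD while starting fluorescence stays within three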;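 note: channel opened by potassium depolarization with thallium stimulus after 20 min compound exposure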
KCNK9 inh: human KCNK9 channel inhibition | Q9NPC2 | HEK293 KCNK9, FluxOR thallium flux fluorescence; stronger effect = lower value | B-score at 10 µM | 310,000 compounds, 1.2% hits;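 active = ratio B-score over 3 SD below the library mean, with starting fluorescence within 5 SD of its mean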;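 note: negative B-score means less thallium flux so channel inhibition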
Kir21 block: blocks the mouse Kir2.1 inward-rectifier potassium channel; P35561; HEK293-Kir2.1, FluxOR thallium flux fluorescence; stronger effect = lower value; B-score at 10 µM; 310,000 compounds, 0.85% hits; AID 1672;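 active = fluorescence ratio B-score at or below minus 3 SD of library scores, with starting-brightness B-score within 2 SD, cut at about -4.2 in these data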;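 note: channel flux triggered by added potassium and thallium sulfate stimulus; B-score of peak minus minimum fluorescence over baseline after thallium stimulus; more negative B-score means stronger Kir2.1 block with less thallium influx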
KCNK3 confirm: confirmation of human KCNK3 two-pore domain potassium channel inhibitors | shares compounds with KCNK3 inh | CHO-KCNK3 thallium flux, FluxOR fluorescence; 0% buffer, 100% carvedilol maximal block | ratio percent of control, % at 10 µM | 2,400 compounds, 99% hits | AID 651638;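 active = ratio percent of control, averaged over triplicates, above buffer control mean plus 5 SD, cut at about 64% in these data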;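 note: ratio is the fluorescence rise from min to max over baseline after thallium stimulus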
KCNK3 uninduced: counter-screen for KCNK3 inhibitors: effect in non-induced cells; 2,400 compounds, 40% hits; shares compounds with KCNK3 inh; non-induced KCNK3 parental cells, FluxOR thallium flux; stronger effect = lower value; thallium flux ratio (lower = more inhibition) at 10 µM;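 active = thallium flux ratio, averaged over three wells, more than 5 SD below the buffer control mean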;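 note: host cells are CHO cells without KCNK3 induction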
Numbers stand for hits; i = inactive; nt = not tested or not shown.

SMILES | KCNQ1 act | KCNK3 inh | hERG protect | KCNQ1 block | KCNK9 inh | Kir21 block | KCNK3 confirm | KCNK3 uninduced
CCOC(=O)c1c(CSc2ccc(CC)cc2)oc2ccc(O)c(CN(C)C)c12 | i | -9.13 | i | 8 | -7.4 | -15.7 | 120.0 | 0.155
CC(O)CN1C(=O)C(CC(=O)Nc2ccc(Cl)cc2)SC1=Nc1ccccc1 (configuration not stated) | i | -9.5 | i | i | i | i | 110 | i
C=CCN1C(=O)c2ccc(C(=O)N(C)CC(=O)Nc3ccc(Br)cc3C)cc2C1=O | i | i | i | i | i | i | nt | nt
Cc1ccc(C(=O)Nn2c(N)c(S(=O)(=O)c3ccc(C)cc3)c3nc4ccccc4nc32)cc1 | i | i | i | i | i | i | nt | nt
CCc1nc(SCC(=O)Nc2ccc(F)cc2F)c2c(=O)n(C)c(=O)n(C)c2n1 | i | i | i | i | i | i | nt | nt
O=C(C[n+]1cc(-c2ccccc2)n2c1CCCCC2)c1ccc(Cl)cc1 | i | i | i | i | i | i | nt | nt
CCOC(=O)c1sc2nc(C)nc(NCc3cccnc3)c2c1C | i | i | i | i | i | i | nt | nt
CCOC(=O)C1CCN(C(=O)Nc2cc(Cl)cc(Cl)c2)CC1 | i | -9.9 | i | i | i | i | 111 | i
CC1C(=NO)C(C)C(c2ccccc2)NC1c1ccccc1 (configuration not stated) | i | i | i | i | i | i | nt | nt
CCC(=O)N/N=C/c1ccc(OS(=O)(=O)c2ccccc2)cc1 | i | i | i | i | i | i | nt | nt
CC(=O)N(C1=C(Cl)C(=O)c2ccccc2C1=O)C1CCCCC1 | i | -12 | i | i | -6.9 | i | 140 | 0.087
Cc1cccc(NC(=O)COc2ccc(-c3nn(C)c(=O)c4ccccc34)cc2)c1 | i | -12 | i | 6 | i | i | 100 | i
Cc1cccc(NC(=S)N(Cc2ccco2)C(C)c2cccs2)c1 (configuration not stated) | i | -9.71 | i | i | i | i | 94.0 | i
CCN(CC(=O)Nc1c(F)cccc1F)C(=O)c1ccc(COc2ccccc2)cc1 | i | i | i | i | i | i | nt | nt
CCn1cc(C(C)NC(=O)Nc2ccc3c(c2)OCO3)c(C)n1 (configuration not stated) | i | i | i | i | i | i | nt | nt
O=C(CCOc1ccccc1)N1CCN(S(=O)(=O)c2cccs2)CC1 | i | i | i | i | i | i | nt | nt
CC1CN(CCOCCOc2ccccc2-c2ccccc2)CC(C)O1 (configuration not stated) | i | i | i | i | i | i | nt | nt
Cc1c(C(C)(C)C)sc(=NC(=O)c2ccccc2O)n1C | i | -9.65 | i | i | i | i | 65.0 | i
Cc1ccc(S(=O)(=O)Nc2c(NC3CCCCC3)c3ccccc3oc2=O)c(C)c1 | i | i | i | i | i | i | nt | nt
c1ccc(Cc2noc(CN3CCCN(C4Cc5ccccc5C4)CC3)n2)cc1 | i | i | i | i | i | i | nt | nt
COc1ccc(Cl)cc1NC(=O)C1CCN(C(=O)C2CC(=O)N(c3ccc(C)cc3)C2)CC1 (configuration not stated) | i | i | i | i | i | i | nt | nt
Cc1ccc(S(=O)(=O)N2CCC(Oc3cccc(C(F)(F)F)c3)CC2)cc1 | i | i | i | i | i | i | nt | nt
CCOc1ccccc1NC(=O)CCC(=O)Nc1nnc(C2CCCCC2)s1 | i | i | i | i | i | i | nt | nt
CCCOP(=O)(OCCC)C(Nc1ccc(C(C)C)cc1)c1ccc([N+](=O)[O-])cc1 (configuration not stated) | i | -8.8 | i | i | i | i | 118 | 0.16
O=C(c1ccccc1OCc1ccc(Cl)cc1)N1CCN(c2ccccn2)CC1 | i | -9 | i | i | i | i | 119.0 | i
SMILES | KCNQ1 act | KCNK3 inh | hERG protect | KCNQ1 block | KCNK9 inh | Kir21 block | KCNK3 confirm | KCNK3 uninduced
Cc1nc(N2CCN(C(=O)c3cccs3)CC2)c2c3c(sc2n1)CCCC3 | i | -10.4 | i | i | i | i | 91.7 | i
O=C(CN1C(=O)/C(=C/c2ccccc2F)Sc2ccccc21)N1CCN(c2ccccn2)CC1 | i | i | i | i | i | i | nt | nt
CCOc1ccc(OCC)c(S(=O)(=O)n2cnc(C)c2)c1 | i | -8.8 | i | i | i | i | 82 | i
CC1CN(S(=O)(=O)c2cccc(C(=O)N(Cc3nnc(-c4ccccc4Cl)o3)C3CC3)c2)CC(C)O1 (configuration not stated) | i | i | i | i | i | i | nt | nt
CCN(CC)C(=O)C(Oc1ccc(S(=O)(=O)N2CCCC2)cc1[N+](=O)[O-])c1ccccc1 (configuration not stated) | i | -11.3 | i | i | -7.14 | i | 98.0 | i
Cc1cc(N2C3CCC2CC(O)(c2ccc(F)cc2)C3)nc(-c2ccccc2)n1 (configuration not stated) | i | -10 | i | i | i | i | 101 | 0.15
Cc1c(C(=O)N2CCC(C)CC2)oc2ccc3c(c12)C(O)CC1(CCCCC1)O3 (configuration not stated) | i | i | i | i | i | i | nt | nt
O=C(O)C1C2C=CC(C2)C1C(=O)NCc1ccc2c(c1)OCO2 (configuration not stated) | i | -8.9 | i | i | i | i | 90 | i
CCCCCCNCc1ccc(Br)cc1 | i | -9.7 | i | i | i | i | 77 | i
COc1cccc(NC(=O)CN2C(=O)NC(c3ccccc3)(c3ccccc3)C2=O)c1 | i | i | i | i | i | i | nt | nt
CN(CC(=O)Nc1ccccc1Cl)C(=O)COC(=O)c1ccccc1[N+](=O)[O-] | i | i | i | i | i | i | nt | nt
Cc1cc(C)cc(C(=O)Nc2cccc(NC(=O)c3ccco3)c2)c1 | i | -11 | i | i | -8 | i | 101 | i
Cc1ccc(S(=O)(=O)n2cc(CO)c3ccccc32)cc1 | nt | i | nt | nt | nt | nt | nt | nt
O=C(Nc1ccccc1N1CCCC1)C1CCN(S(=O)(=O)c2ccccc2C(F)(F)F)CC1 | i | i | i | i | i | i | nt | nt
CCOc1nc(Nc2ccc(F)cc2)nc(N2CCN(c3ccc(OC)cc3)CC2)n1 | i | i | i | i | i | i | nt | nt
CC(=O)c1cccc([N+](=O)[O-])c1 | nt | i | nt | nt | nt | nt | nt | nt
CCOC(=O)c1ccccc1NC(=O)c1ccc2c(SCC(=O)O)c3c(nc2c1)CCCC3 | i | -9.69 | i | i | i | i | 123.3 | i
ONC(=Nc1cccc(C(F)(F)F)c1)c1cccnc1 | i | i | i | i | i | i | nt | nt
O=C(NCc1ccccc1)C(c1ccccc1)N(C(=O)c1csnn1)C1CCCC1 (configuration not stated) | i | i | i | i | i | i | nt | nt
Cc1cccc(/C=C/c2nc3ccccc3c(=O)[nH]2)c1 | i | -9.42 | i | i | i | i | 87.3 | i
COc1ccc(NC(=O)COC(=O)c2ccc(O)cc2)c([N+](=O)[O-])c1 | i | i | i | i | i | i | nt | nt
CC(C)(C)n1nnnc1C(c1ccncc1)N(Cc1ccccc1)Cc1ccco1 (configuration not stated) | i | i | i | i | i | i | nt | nt
Cc1csc2ncnc(N3CCN(C(=O)Nc4ccc(OC(F)(F)F)cc4)CC3)c12 | i | -9.74 | i | i | i | i | 108.7 | 0.157
CCCOC(=O)c1ccc(NC(=O)CSC2=Nc3ccccc3C3CC=NN23)cc1 (configuration not stated) | i | -9.02 | i | i | -7.02 | i | 110.3 | i
